# Screening data: PubChem, several laboratories
# Rows were chosen to be rich in hits. Some 2.4% of all compounds tested hit in one or more screens of this group.
# SR-BI DiI inh: inhibitors of SR-BI mediated HDL lipid uptake, primary screen, ldlA[mSR-BI] cells, fluorescence, single point; Scavenger receptor class B member 1 (Mus musculus), Q61009; ldlA[mSR-BI] CHO cells, DiI-HDL uptake fluorescence, 3 h; inhibition, % at 12.5 µM; actives 0.96% (n = 320,000);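 active = mean replicate inhibition of at least 70% and a set share of replicates each scoring 70 or more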;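 note: 0% = median of neutral control wells and 100% = median of positive control wells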
# HTR2A ag: mouse Htr2a agonists via beta-arrestin recruitment, primary screen, cell-based, luminescence; actives 0.66% (n = 360,000); activation, % at 7.6 µM; 5-hydroxytryptamine receptor 2A (Mus musculus), P35363; CHO-K1 mHTR2A beta-arrestin complementation; percent of 30 µM serotonin response;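 active = activation above a run cutoff, the mean activation of all tested compounds plus 3 SD, cut at about 14% in these data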;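 note: 0% = plate median of compound wells and 100% = 30 µM serotonin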
# Target sequence (P35363 whole entry, looked up): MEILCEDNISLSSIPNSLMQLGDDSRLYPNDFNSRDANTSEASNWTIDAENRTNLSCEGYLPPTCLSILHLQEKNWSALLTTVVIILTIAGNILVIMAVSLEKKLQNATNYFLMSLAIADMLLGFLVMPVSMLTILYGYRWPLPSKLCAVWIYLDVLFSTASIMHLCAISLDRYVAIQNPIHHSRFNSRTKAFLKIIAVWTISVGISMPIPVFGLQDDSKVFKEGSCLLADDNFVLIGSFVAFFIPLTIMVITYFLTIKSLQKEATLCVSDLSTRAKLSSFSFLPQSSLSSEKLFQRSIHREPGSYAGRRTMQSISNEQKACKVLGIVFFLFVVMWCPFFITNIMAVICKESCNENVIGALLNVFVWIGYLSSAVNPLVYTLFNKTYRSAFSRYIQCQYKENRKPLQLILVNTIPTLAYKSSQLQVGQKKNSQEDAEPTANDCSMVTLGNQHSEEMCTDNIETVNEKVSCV
# SR-BI DiI-HDL act: activators of SR-BI mediated DiI-HDL uptake, primary screen, ldlA[mSR-BI] CHO cells, DiI fluorescence; 3 h; 100 = double the neutral-control signal; activation, % at 12.5 µM; actives 0.096% (n = 320,000); AID 504775, 2011;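 active = mean replicate activation of at least 60% and every replicate at or above 60%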;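 note: 0% = median plate neutral-control signal and 100% = twice that signal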
#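 system = CHO ldlA[mSR-BI] cells, LDL receptor-null, SR-BI overexpressing | medium = Ham's F12 with 0.5% BSA, HEPES 25 mM, pH 7.4 | probe or stimulus = DiI-HDL 10 µg/mL | compound dosing = single-point compound dose | incubation = compound exposure 3 h, 37 °C | technique = DiI fluorescence, bottom read | read-out = cell-associated DiI fluorescence as measure of HDL uptake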
# Insulin prom up: insulin promoter activators in MIN6 cells, imaging, high-content screening, mouse beta cells; MIN6 insulin promoter-GFP reporter; hits give high values; z-score at 5 µM; actives 0.3% (n = 190,000);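 active = z-score above 3 at 5 µM with at least 500 cells counted in the well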
# Calb FLC: C. albicans growth inhibition with fluconazole, primary screen, CaCi-2 strain, Alamar Blue fluorescence; C. albicans CaCi-2 + fluconazole, 48 h; growth inhibition, % (no concentration beside the values); actives 0.57% (n = 300,000); AID 1979, 2009;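 active = growth inhibition above about 58% in most replicates, limit read from the data, passing the limit was not always enough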;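 note: all wells also contain fluconazole at 8 µg/ml as a sub-toxic cotreatment; 0% = median of DMSO wells and 100% = median of geldanamycin control wells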
# MIN6 prolif: inducers of MIN6 beta-cell proliferation, primary screen, ATP luminescence, uHTS; proliferation, % at 10 µM; actives 0.29% (n = 330,000); MIN6 cells proliferation, ATPlite luminescence, 48 h; cells starved in 0.2% serum; 100% = growth in 10% serum; AID 2380, 2010;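 active = compounds whose signal lies at least 3.5 SD above the mean of all wells on their plate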;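 note: 0% = DMSO-treated cells in low-serum medium and 100% = 10% serum control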
# OPRM1 ag: OPRM1 agonists via beta-arrestin recruitment, confirmation, counter-screen for mouse HTR2A agonist project, cell-based, luminescence, single concentration | shares compounds with HTR2A ag | U2OS OPRM1 beta-arrestin PathHunter; DMSO 0%, DAMGO 9.3 µM 100% | activation, % at 9.3 µM | actives 5.3% (n = 2,300);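 active = mean activation above the mean of DMSO-only wells plus 3 SD, cut at about 0.5% in these data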
# HTR2A ag conf: mouse HTR2A agonists, beta-arrestin recruitment, confirmation, cell-based, luminescence, CHO-K1 PathHunter, triplicate. shares compounds with HTR2A ag. DMSO 0%, 30 µM serotonin 100%. activation, % at 7.6 µM. actives 19% (n = 2,300). AID 624381, 2012;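 active = mean activation across triplicates above the hit threshold derived in the original primary screen, cut at about 15% in these data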
# * = called active by the depositor; u = inconclusive; x = no result shown.
SMILES,SR-BI DiI inh,HTR2A ag,SR-BI DiI-HDL act,Insulin prom up,Calb FLC,MIN6 prolif,OPRM1 ag,HTR2A ag conf
CC1(Cc2ccccc2F)C(=O)Nc2c(Cl)ccc(Cl)c21 (stereo not given),x,4,x,x,x,x,x,x
Cn1c(N)c(C(=O)COC(=O)CCC2CCCC2)c(=O)n(C)c1=O,-5,20*,5,x,-4,-4,0,-5
CCCn1c(N)c(Sc2ccc(Cl)cc2)c(=O)n(CCC)c1=O,16,23*,-16,x,-3,2,-1,6
CCc1ccccc1NC(=O)c1cc(S(=O)(=O)N2CCc3ccccc32)cn1C,16,28*,-16,x,6,-4,0.7*,-2
CC(C)(C)c1ccc(C(=O)Nn2cnnc2)cc1,1,4,-1,x,0,-1,x,x
O=c1[nH]c2cc(C(F)(F)F)ccc2n1-c1cc(C(F)(F)F)ccc1O,19,15*,-19,x,x,-2,0.6*,3
Cc1cc(N(CN2CCCC2=O)C(=O)c2ccccc2)no1,-19,19*,19,-0.24,0,-1,0,-4
Cc1cccc(CN2CCN(C3CN(Cc4ccc([N+](=O)[O-])cc4)S(=O)(=O)C3)CC2)c1 (stereo not given),x,5,x,x,x,x,x,x
COc1ccc(-c2cc(-c3cccs3)nc3sc(C#N)c(N)c23)cc1,u,7,-74,0.56,68,0,x,x
Cc1ccc(S(=O)(=O)NCCN2CCOCC2)s1,-17,-6,17,x,5,1,x,x
CCOC(=O)C1CCN(C(=O)c2ccc3c(=O)n4nc(Nc5ccccc5OC)sc4nc3c2)CC1,x,6,x,x,x,x,x,x
C#CCNC(=O)C[C@@H]1C[C@@]2(C(=O)OCC)CCCC=C2N(CCC2=CCCCC2)C1=O,x,-3,x,x,x,x,x,x
Cc1nc2ccc3nc(NC(=O)c4ccc5c(c4)OCCO5)sc3c2s1,67,-1,-67,0.21,-1,-2,x,x
O=C(CC(=O)c1cc(Cl)ccc1O)c1ccccc1,-9,2,9,-0.62,34,-4,x,x
CC(C)(CO)C(O)C(=O)NCCCO (stereo not given),-15,18*,15,x,0,1,-1,0
O=C(C1=C(O)C(=O)N(Cc2ccco2)C1c1cccc(O)c1)c1ccco1 (stereo not given),-21,17*,21,x,-4,2,0,-5
Cc1cn(CCOc2ccc(Cl)cc2)c(=O)[nH]c1=O,-16,17*,16,x,-3,2,-1,-4
CCN1CCN(C(=O)c2c(-c3ccccc3)noc2C)CC1,x,17*,x,x,3,2,0,1
Cc1nccn1-c1c2c(c(C#N)c3nc4ccccc4n13)CCCC2,-18,-1,18,x,x,x,x,x
O=C(COC(=O)c1ccc(O)cc1O)NC1CC1,4,0,-4,x,x,-5,x,x
CN(C(=O)c1ccccc1Cl)c1ccccc1C(=O)NCc1ccccc1,-6,35*,6,x,-14,5,-1,-3
CCC(=O)c1ccc(OCc2ccc(C(=O)c3ccccc3)cc2)cc1,-18,-2,18,-1.9,0,-6,x,x
